# The source made the active and inactive calls. No cut-off for these calls is given here.
# What was measured:
# [1] = target: T1, DNA topoisomerase 1 (Homo sapiens) (UniProt P11387); test: Inhibition of human recombinant topoisomerase 1 in human HCT116 cells assessed as DNA-protein cross linking at 1 uM after 1 hr; assay type: cell-based; settings: HCT-116
# T1 sequence (whole entry): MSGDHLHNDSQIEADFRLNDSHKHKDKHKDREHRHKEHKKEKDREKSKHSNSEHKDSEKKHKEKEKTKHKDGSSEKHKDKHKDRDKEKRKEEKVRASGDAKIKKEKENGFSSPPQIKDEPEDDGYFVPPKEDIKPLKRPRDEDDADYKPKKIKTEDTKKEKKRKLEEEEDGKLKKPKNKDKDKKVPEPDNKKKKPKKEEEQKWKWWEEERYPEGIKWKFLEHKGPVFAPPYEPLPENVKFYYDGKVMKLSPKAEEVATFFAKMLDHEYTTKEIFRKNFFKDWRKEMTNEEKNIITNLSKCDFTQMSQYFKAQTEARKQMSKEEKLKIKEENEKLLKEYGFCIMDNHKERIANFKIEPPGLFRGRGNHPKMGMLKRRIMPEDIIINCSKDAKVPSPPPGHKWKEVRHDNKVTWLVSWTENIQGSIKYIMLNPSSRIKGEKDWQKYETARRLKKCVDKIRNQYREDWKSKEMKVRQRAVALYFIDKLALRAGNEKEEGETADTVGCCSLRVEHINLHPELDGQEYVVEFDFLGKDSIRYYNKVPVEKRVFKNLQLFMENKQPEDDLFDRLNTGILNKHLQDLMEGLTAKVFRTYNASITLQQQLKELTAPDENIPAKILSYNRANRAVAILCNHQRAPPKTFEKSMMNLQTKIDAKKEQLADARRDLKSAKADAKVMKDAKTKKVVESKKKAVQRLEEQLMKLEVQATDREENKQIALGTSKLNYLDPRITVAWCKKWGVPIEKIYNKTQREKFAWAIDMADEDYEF
# Outline: (§1)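 In HCT116 cells, Top1 cleavage complexes were quantified as DNA–protein cross-links by alkaline elution, plotting the fraction of DNA retained on the filter against time. Persistence was read 1 h after drug removal. The negative control was untreated cells given 30 Gy irradiation to create strand breaks.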
# [2] = Resistance ratio of GI50 for vinblastine-resistant human KBV1 cells to GI50 for human KB 3.1 cells; assay type: functional
# [3] = target: T1, DNA topoisomerase 1 (Homo sapiens); test: Inhibition of human recombinant topoisomerase 1 in human HCT116 cells assessed as reversal of topoisomerase 1-DNA cleavage complex stabilization at 1 uM incubated for 1 hr followed by compound washout measured after 24 hrs by DNA immunoblotting analysis; assay type: cell-based; settings: HCT-116
# Outline: (§2)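 10^6 HCT116 cells were treated with 1 μM for 1 h, and for reversal were held in drug-free medium for the set times. Cells were lysed with DNAzol and genomic DNA was isolated and sonicated. Serial dilutions were slot-blotted onto membranes and Top1–DNA complexes detected with the C21 anti-Top1 monoclonal antibody by immunoblotting (ICE method).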
# [4] = Resistance ratio of GI50 for human mitoxantrone-resistant H460 cells to GI50 for human H460 cells; assay type: functional
# Outline: (§3)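 Relative resistance = GI50 in the resistant subline divided by GI50 in the parental line. Both GI50s came from 72 h continuous-exposure MTS growth assays, each based on at least two independent determinations.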
# [5] = target: T1, DNA topoisomerase 1 (Homo sapiens); test: Inhibition of human recombinant topoisomerase 1 in human HCT116 cells assessed as reversal of topoisomerase 1-DNA cleavage complex stabilization at 1 uM incubated for 1 hr followed by compound washout measured up to 6 hrs by DNA immunoblotting analysis; assay type: cell-based; settings: HCT-116; outline: as §2
# [6] = target: T1, DNA topoisomerase 1 (Homo sapiens); test: Inhibition of human recombinant topoisomerase 1 in human HCT116 cells assessed as DNA-protein cross linking at 1 uM incubated for 1 hr followed by compound washout measured after 1 hr; assay type: cell-based; settings: HCT-116; outline: as §1
# [7] = Cytotoxicity against human H460 cells after 72 hrs by MTT assay; assay type: functional; settings: NCI-H460, 72 h
# Outline: (§4)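 Cells were seeded 24 h before dosing and exposed continuously for 72 h. Growth was read by colorimetric MTS assay and expressed relative to vehicle-treated controls set at 100. GI50 is the level giving 50% growth inhibition, from at least two independent determinations. HCT116 and siTop1 cells were kept in RPMI 1640/10% FBS with 100 μg/mL hygromycin; RC0.1 in RPMI 1640/10% FBS.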
# HCT-116 [8] = test: Resistance ratio of GI50 for human HCT116 cells transfected with Top1-siRNA to GI50 for human HCT116 cells; assay type: functional; outline: as §3
# HCT-116 [9] = test: Cell cycle arrest in human HCT116 cells at 1 uM incubated for 1 hr followed by compound washout measured up to 1 hr by propidium iodide staining-based FACS analysis; assay type: functional
# Outline: (§5)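 HCT116 cells exposed to 1 μM drug for 1 h, then kept in drug-free medium for the stated times. Fixed cells were stained with propidium iodide and analysed by flow cytometry for DNA content histograms. Phase distributions were computed from the histograms.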
# HCT-116 [10] = test: Cytotoxicity against human HCT116 cells after 72 hrs by MTT assay; assay type: functional; settings: HCT-116, 72 h; outline: as §4
# HCT-116 [11] = test: Cytotoxicity against human HCT116 cells transfected with Top1-siRNA after 72 hrs by MTT assay; assay type: functional; settings: HCT-116, 72 h; outline: as §4
# HCT-116 [12] = test: Induction of DNA damage in human HCT116 cells assessed as induction of histone gamma-H2AX level at 1 uM after 1 hr by flow cytometry
# [13] = Cytotoxicity against human KB 3.1 cells after 72 hrs by MTT assay; assay type: functional; settings: KB 3-1, 72 h; outline: as §4
# DU-145 [14] = test: Cytotoxicity against human DU145 cells after 72 hrs by MTT assay; assay type: functional; settings: DU-145, 72 h; outline: as §4
# [15] = Cytotoxicity against vinblastine-resistant human KBV1 cells after 72 hrs by MTT assay; assay type: functional; settings: KB-V1, 72 h; outline: as §4
# DU-145 [16] = test: Resistance ratio of GI50 for human RC0.1 cells to GI50 for human DU145 cells; assay type: functional; outline: as §3
# [17] = Cytotoxicity against human mitoxantrone-resistant H460 cells after 72 hrs by MTT assay; assay type: functional; settings: NCI-H460, 72 h; outline: as §4
# HCT-116 [18] = test: Cell cycle arrest in human HCT116 cells assessed as accumulation at G2 phase at 1 uM incubated for 1 hr followed by compound washout measured after 6 to 48 hrs by propidium iodide staining-based FACS analysis; assay type: functional; outline: as §5
# [19] = Cytotoxicity against human RC0.1 cells after 72 hrs by MTT assay; assay type: functional; outline: as §4
# HCT-116 [20] = test: Cell cycle arrest in human HCT116 cells at 1 uM after 1 hr by propidium iodide staining-based FACS analysis; assay type: functional; outline: as §5
# [21] = target: T1, DNA topoisomerase 1 (Homo sapiens); test: Inhibition of human recombinant topoisomerase 1 in human HCT116 cells assessed as stabilization of topoisomerase 1-DNA cleavage complex at 1 uM after 1 hr by DNA immunoblotting analysis; assay type: cell-based; settings: HCT-116; outline: as §2
# [22] = target: T1, DNA topoisomerase 1 (Homo sapiens); test: Inhibition of human recombinant topoisomerase 1 using radiolabeled DNA as substrate after 20 mins by SDS-PAGE
# Outline: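 A 117 bp oligonucleotide was 3′-end-labelled with [α-32P]dGTP by Klenow fill-in. Reactions were stopped with 0.5% SDS and run on 20% denaturing polyacrylamide gels. Cleavage bands were scored visually on a semiquantitative scale.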
# HCT-116 [23] = test: Cell cycle arrest in human HCT116 cells assessed as accumulation at S phase at 1 uM incubated for 1 hr followed by compound washout measured after 3 hrs by propidium iodide staining-based FACS analysis; assay type: functional; outline: as §5
# HOP-62 = test: Cytotoxicity against human HOP62 cells by SRB assay; assay type: functional
# MCF7 = test: Cytotoxicity against human MCF7 cells by SRB assay; assay type: functional
# [24] = target: T1, DNA topoisomerase 1 (Homo sapiens); test: Inhibition of human recombinant topoisomerase 1 using radiolabeled DNA as substrate at 0.1 to 100 uM after 20 mins by SDS-PAGE
# Outline: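 Baculovirus-purified human recombinant Top1 with ~2 nM of a 117 bp oligonucleotide, 3′-end-labeled with [α-32P]dGTP by Klenow fill-in. Drugs at 0.1, 1, 10, 100 μM; 25 °C, 20 min. Stopped with 0.5% SDS, run on 20% denaturing PAGE, phosphorimaged. Cleavage bands scored visually against camptothecin standard.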
# DU-145 [25] = test: Cytotoxicity against human DU145 cells by SRB assay; assay type: functional
# SN12C = test: Cytotoxicity against human SN12C cells by SRB assay; assay type: functional
# HCT-116 [26] = test: Cytotoxicity against human HCT116 cells by SRB assay; assay type: functional
# OVCAR-3 = test: Cytotoxicity against human OVCAR3 cells by SRB assay; assay type: functional
# UACC-62 = test: Cytotoxicity against human UACC62 cells by SRB assay; assay type: functional
# SF-539 = test: Cytotoxicity against human SF539 cells by SRB assay; assay type: functional
compound,measurement,setting,value
COc1cnc2c(c1)C(=O)c1c-2n(CCCN2CCOCC2)c(=O)c2cc([N+](=O)[O-])ccc12,inhibition,[1],Active
same,RatioGI50,[2],0.74
same,inhibition,[3],Active
same,RatioGI50,[4],5.25
same,inhibition,[5],Active
same,inhibition,[6],Active
same,GI50,[7],33.9 nM
same,RatioGI50,HCT-116 [8],0.89
same,Activity,HCT-116 [9],Active
same,GI50,HCT-116 [10],126 nM
same,GI50,HCT-116 [11],112 nM
same,Activity,HCT-116 [12],37.6%
same,GI50,[13],562 nM
same,GI50,DU-145 [14],141 nM
same,GI50,[15],417 nM
same,RatioGI50,DU-145 [16],7.41
same,GI50,[17],178 nM
same,Activity,HCT-116 [18],Active
same,GI50,[19],1050 nM
same,Activity,HCT-116 [20],Active
same,inhibition,[21],Active
same,inhibition,[22],Active
same,Activity,HCT-116 [23],Active
COc1cnc2c(c1)C(=O)c1c-2n(CCCN(C)C)c(=O)c2cc(OC)c(OC)cc12,inhibition,[22],Active
COc1cnc2c(c1)C(=O)c1c-2n(CCCN)c(=O)c2cc([N+](=O)[O-])ccc12,GI50,HOP-62,19 nM
same,GI50,MCF7,< 10 nM
same,inhibition,[24],Active
same,GI50,DU-145 [25],35 nM
same,GI50,SN12C,40 nM
same,GI50,HCT-116 [26],36 nM
same,GI50,OVCAR-3,98 nM
same,GI50,UACC-62,24 nM
same,GI50,SF-539,73 nM
COc1cnc2c(c1)C(=O)c1c-2n(CCCN(C)C)c(=O)c2cc([N+](=O)[O-])ccc12,inhibition,[22],Active
COc1cnc2c(c1)C(=O)c1c-2n(CCCN2CCOCC2)c(=O)c2cc(OC)c(OC)cc12,inhibition,[22],Active
COc1cnc2c(c1)C(=O)c1c-2n(CCCNCCO)c(=O)c2cc([N+](=O)[O-])ccc12,GI50,HOP-62,< 10 nM
same,GI50,MCF7,< 10 nM
same,inhibition,[24],Active
same,GI50,DU-145 [25],< 10 nM
same,GI50,SN12C,< 10 nM
same,GI50,HCT-116 [26],< 10 nM
same,GI50,OVCAR-3,35 nM
same,GI50,UACC-62,< 10 nM
same,GI50,SF-539,14 nM
O=C1c2cccnc2-c2c1c1ccc([N+](=O)[O-])cc1c(=O)n2CCCN1CCOCC1,inhibition,[22],Active
CN(C)CCCn1c2c(c3ccc([N+](=O)[O-])cc3c1=O)C(=O)c1cccnc1-2,GI50,HOP-62,1940 nM
same,GI50,MCF7,474 nM
same,GI50,DU-145 [25],1550 nM
same,GI50,SN12C,1560 nM
same,GI50,HCT-116 [26],486 nM
same,GI50,OVCAR-3,3120 nM
same,GI50,UACC-62,3400 nM
same,inhibition,[22],Active
same,GI50,SF-539,3140 nM
COc1cnc2c(c1)C(=O)c1c-2n(CCCN2CCC(O)CC2)c(=O)c2cc([N+](=O)[O-])ccc12,GI50,HOP-62,< 10 nM
same,GI50,MCF7,< 10 nM
same,inhibition,[24],Active
same,GI50,DU-145 [25],< 10 nM
same,GI50,SN12C,< 10 nM
same,GI50,HCT-116 [26],10 nM
same,GI50,OVCAR-3,58 nM
same,GI50,UACC-62,< 10 nM
same,GI50,SF-539,10 nM
CC[C@@]1(O)C(=O)OCc2c1cc1n(c2=O)Cc2cc3ccccc3nc2-1 [CAMPTOTHECIN],GI50,MCF7,13 nM
same,GI50,HCT-116 [10],17.4 nM
same,GI50,HCT-116 [11],35.5 nM
same,Activity,HCT-116 [12],40.9%
same,GI50,DU-145 [14],18.2 nM
same,GI50,[19],> 1000 nM
COc1cccc2c1C(=O)c1c(O)c3c(c(O)c1C2=O)C[C@@](O)(C(=O)CO)C[C@@H]3O[C@H]1C[C@H](N)[C@H](O)[C@H](C)O1 [DOXORUBICIN],GI50,[13],676 nM
same,GI50,[15],> 1000 nM
COc1cnc2c(c1)C(=O)c1c-2n(CCCN(C)CCO)c(=O)c2cc([N+](=O)[O-])ccc12,GI50,HOP-62,28 nM
same,GI50,MCF7,13 nM
same,inhibition,[24],Active
same,GI50,DU-145 [25],36 nM
same,GI50,SN12C,39 nM
same,GI50,HCT-116 [26],49 nM
same,GI50,OVCAR-3,180 nM
same,GI50,UACC-62,29 nM
same,GI50,SF-539,34 nM
CC[C@@]1(O)C(=O)OCc2c1cc1n(c2=O)Cc2cc3c(CN(C)C)c(O)ccc3nc2-1 [TOPOTECAN],inhibition,[3],Active
same,RatioGI50,[4],>22.39
same,inhibition,[5],Active
same,GI50,[7],44.7 nM
same,GI50,[17],> 1000 nM
same,inhibition,[21],Active

# From ChEMBL document CHEMBL3124896, “Optimization of the lactam side chain of 7-azaindenoisoquinoline topoisomerase I inhibitors and mechanism of action studies in cancer cells” (2014)
